Screening data: PubChem BioAssay, Johns Hopkins Ion Channel Center
KCNQ1 act = potentiators or activators of KCNQ1 channel, primary screen, cell-based, thallium flux, high-throughput; AID 2648, 2010; actives 0.35% (n = 310,000); CHO-K1 KCNQ1, thallium flux FluxOR fluorescence; hits give high values; B-score at 10 µM;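 active means fluorescence ratio B-score, a plate-corrected score, at least three library SD, with initial intensity B-score within 5 SD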
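assay system = KCNQ1-transfected CHO-K1 cells | medium = assay buffer with matched DMSO | probe or stimulus = depolarizing K+/Tl+ stimulus, K2SO4 and Tl2SO4 each 12.5 mM in 5x stock | dosing = single dose | incubation = dye 90 min, compound 20 min, room temperature | detection = kinetic FluxOR fluorescence, 10 s baseline plus 110 s post-stimulus | evaluation = ratio B score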
hERG protect = hERG rescue from dofetilide block, primary screen, cell-based, CHO-hERG, FluxOR thallium flux, dofetilide IC70; dofetilide IC70 present; activation (rescue from dofetilide block), less the hit threshold, % at 10 µM; actives 0.51% (n = 310,000); AID 1511, 2009;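 active means activation above the mean of controls blocked by dofetilide plus 5 SD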;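 further: thallium influx through hERG after potassium depolarization seen as dye fluorescence rise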
KCNQ1 inh = inhibitors of human KCNQ1 channel, primary screen, cell-based, thallium flux, high-throughput. Potassium voltage-gated channel subfamily KQT member 1 (Homo sapiens), P51787. CHO-K1 KCNQ1, FluxOR thallium flux fluorescence; hits give high values. B-score at 10 µM. AID 2642, 2010. actives 1.3% (n = 310,000);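 active means compounds whose thallium flux B-score, printed positive for inhibition, exceeds three library SD while starting fluorescence stays within three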;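 further: channel opened by potassium depolarization with thallium stimulus after 20 min compound exposure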
KCNK9 inh = KCNK9 potassium channel inhibitors, primary screen, HEK293 cells, thallium flux | Potassium channel subfamily K member 9 (Homo sapiens), Q9NPC2 | FluxOR thallium flux fluorescence; hits give low values | B-score at 10 µM | actives 1.2% (n = 310,000) | AID 488922, 2010;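 active means ratio B-score over 3 SD below the library mean, with starting fluorescence within 5 SD of its mean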;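 further: negative B-score means less thallium flux so channel inhibition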
Target sequence (Q9NPC2 whole entry, looked up): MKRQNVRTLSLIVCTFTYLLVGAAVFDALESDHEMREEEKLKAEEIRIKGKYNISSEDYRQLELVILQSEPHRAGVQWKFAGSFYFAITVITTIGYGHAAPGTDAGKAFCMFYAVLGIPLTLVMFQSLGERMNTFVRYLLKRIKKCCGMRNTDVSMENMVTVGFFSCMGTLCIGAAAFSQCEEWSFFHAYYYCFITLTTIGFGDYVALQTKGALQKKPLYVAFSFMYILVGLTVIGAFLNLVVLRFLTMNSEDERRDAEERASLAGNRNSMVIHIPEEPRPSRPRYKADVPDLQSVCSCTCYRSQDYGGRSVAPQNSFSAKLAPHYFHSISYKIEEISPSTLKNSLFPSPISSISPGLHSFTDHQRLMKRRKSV
KCNK3 inh = human KCNK3 channel inhibitors, primary screen, CHO cells, FluxOR thallium flux, B-score | FluxOR fluorescence; hits give low values | actives 0.84% (n = 340,000) | B-score at 10 µM | AID 602410, 2012;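 active means B-score under library mean minus 4 SD, starting fluorescence ratio at most library mean plus 5 SD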;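 further: more negative B-score means stronger inhibition of thallium flux through KCNK3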
Kir21 inh = inhibitors of mouse Kir2.1 inward-rectifier potassium channel | Inward rectifier potassium channel 2 (Mus musculus), P35561 | HEK293-Kir2.1, FluxOR thallium flux fluorescence; hits give low values | B-score at 10 µM | actives 0.85% (n = 310,000) | AID 1672, 2009;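 active means fluorescence ratio B-score at or below minus 3 SD of library scores, with starting-brightness B-score within 2 SD, cut at about -4.2 in these data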;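 further: channel flux triggered by added potassium and thallium sulfate stimulus; B-score of peak minus minimum fluorescence over baseline after thallium stimulus; more negative B-score means stronger Kir2.1 block with less thallium influx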
Of the large screens only hits and unclear results are named; the others gave an inactive call. Most compounds without a hit are left out; they make up all but 3.8% or so of the library.

COCCNC(=O)C(C)OC(=O)c1cc2sccc2n1C (centres undefined)	hERG protect 5.7
CCCOc1ccc(S(=O)(=O)NCCN2CCOCC2)c2ccccc12	Kir21 inh -4.36
CC(=O)COc1ncn(-c2ccccc2)n1	none
O=C(CN1CCN(c2cccc(C(F)(F)F)c2)CC1)N(C1CCCC1)C1CCS(=O)(=O)C1 (centres undefined)	KCNK3 inh -8.73 (no result: KCNQ1 act, hERG protect, KCNQ1 inh, KCNK9 inh, Kir21 inh)
COc1ccc(CNCc2ccc3ccccc3c2)c(OC)c1	Kir21 inh -8.54
NNC(=O)c1cc(S(=O)(=O)N2CCOCC2)c[nH]1	none (no result: KCNQ1 act, hERG protect, KCNQ1 inh, KCNK9 inh, Kir21 inh)
O=S(=O)(c1ccc(NC(=S)N/N=C/c2c3ccccc3cc3ccccc23)cc1)N1CCOCC1	none
COc1cc(SC#N)ccc1N=Cc1c(C)[nH]n(-c2ccc(Cl)cc2)c1=O	none
CC(C(=O)Nc1ccc(F)cc1Cl)N1CCN(S(=O)(=O)c2cccs2)CC1 (centres undefined)	none (no result: KCNQ1 act, hERG protect, KCNQ1 inh, KCNK9 inh, Kir21 inh)
Fc1ccc(C2CCNCC2COc2ccc3c(c2)OCO3)cc1 (centres undefined)	Kir21 inh -6.5
O=c1c2ccccc2nc(/C=C/c2ccccc2)n1CCCO	none
CSc1ccccc1NC(=S)N/N=C/c1cccn1Cc1ccc(F)cc1	KCNK9 inh -7.9
COc1ccc(CNS(=O)(=O)c2cc(OCC(N)=O)c(C)cc2Cl)cc1	none
S=c1[nH]nc(-c2cccs2)n1C1CCCCC1	none
Cc1ccc(S(=O)(=O)N2CCOCC2)cc1C(=O)NCCCn1ccnc1	hERG protect 4.7
CC(C)NC(=O)N1c2ccccc2Sc2ccccc21	none
CCc1ccc(NS(=O)(=O)c2c(C)noc2C)cc1	none
CCn1cc(C(=O)NC2CCCc3c2cnn3-c2cccc(C)c2C)cn1 (centres undefined)	KCNQ1 inh 8
CS(=O)(=O)c1ccc(NC(=O)c2ccc3c(c2)S(=O)(=O)N=C2CCCCCN23)cc1	none
O=c1c(-c2cccc([N+](=O)[O-])c2)[n+]([O-])c2ccccc2n1O	none
CC(=O)NNC(=O)c1csc(-c2csc(C)n2)n1	none
O=C1[C@H]2[C@@H](c3ccc(F)cc3)N3C(=O)N(c4cccc(Cl)c4)C(=O)[C@@]3(Cc3ccccc3)[C@H]2C(=O)N1C1CCCCC1	KCNQ1 inh 7
CC(C)N(Cc1ccccc1)C(=S)NC(=O)C1(C)CC1(Cl)Cl (centres undefined)	KCNQ1 act 26, hERG protect 21.1
O=C(NCc1ccc(F)cc1)C1CCCN1S(=O)(=O)c1cccc2nsnc12 (centres undefined)	none
O=C1C2C3C=CC(C4CC34)C2C(=O)N1/N=C/c1ccc(-c2ccc(F)cc2[N+](=O)[O-])o1 (centres undefined)	hERG protect 8.1
CCOC(=O)Cc1nn(Cc2ccc(Cl)cc2)c(=O)c2ccccc12	none
CCOc1cc(CNCCCN2CCOCC2)cc(Br)c1OCc1ccccc1Cl	Kir21 inh -6.28
Cc1csc2c(N3CCCCC3)ncnc12	hERG protect 8.6
Cc1ccc(C)c(NC(=O)CN(C)C(=O)c2ccccc2Cc2ccccc2)c1	Kir21 inh -4.27
O=C(Cn1cccc1C(=O)c1ccccc1)NCCCN1CCOCC1	none
CC1(C)Nc2ccccc2N(Cc2ccc([N+](=O)[O-])cc2)C1=O	none
Cc1ccc(S(=O)(=O)N2CCN=C2SCc2ccc(Cl)c(Cl)c2)cc1	none
CCCSC(=S)c1c(C)[nH]n(-c2ccccc2)c1=O	KCNQ1 act 16, hERG protect 26.9
Oc1c(C(Nc2cccc(C(F)(F)F)c2)c2ccncc2)ccc2cccnc12 (centres undefined)	KCNQ1 inh 13
CCCCn1nc(C(=O)NNC(=O)c2ccncc2)c2ccccc2c1=O	none
CCOc1ccc(/C=N/NC(=O)NC23CC4CC(CC(C4)C2)C3)cc1O	KCNQ1 inh 9
C/C(=N\NC(=S)NCc1ccccc1)c1ccco1	hERG protect 4.9
Cc1ccc2nc(-c3ccccc3)cc(C(=O)N3CCN(c4ccccc4O)CC3)c2c1	KCNQ1 inh 12
COc1cccc(OCC(O)CN2CCc3ccccc3C2)c1 (centres undefined)	none
O=C(CN1CCSC1=O)Nc1ccc(N2CCOCC2)cc1	none (no result: KCNQ1 act, hERG protect, KCNQ1 inh, KCNK9 inh, Kir21 inh)
O=C(N/N=C/c1ccc(-c2cccc([N+](=O)[O-])c2)o1)[C@H]1C[C@@H]1c1ccccc1	KCNK9 inh -10
CN(C)C(CNC(C(=O)Nc1ccc([N+](=O)[O-])cc1Br)c1ccccc1)c1ccccc1 (centres undefined)	KCNQ1 inh 9
Cc1[nH][nH]c(=O)c1C(c1ccc(-c2ccc(F)cc2)o1)c1c(C)[nH][nH]c1=O	KCNQ1 act 9, Kir21 inh -5.32
O=c1c(O)c(-c2ccc3c(c2)OCO3)oc2ccccc12	KCNQ1 act 33, hERG protect 9.4
Cc1ccc2nc3c(cc(C(=O)NCc4ccco4)c(=N)n3C3CCCC3)c(=O)n2c1	KCNQ1 inh 8
CCc1ccccc1NC(=O)N1C2CCCC1CC(NC(C)=O)C2 (centres undefined)	hERG protect 6.0
COc1ccccc1N1CCN(C(=O)c2sc3ncnc(N4CCN(c5ccccn5)CC4)c3c2C)CC1	none
CCOc1cc(C(=O)NN2CCOCC2)cc(OCC)c1OCC	none
CCc1ccc(S(=O)(=O)NCCc2cn3ccc(C)cc3n2)s1	Kir21 inh -8.8
Cc1cccc(OCC(O)Cn2c(=N)n(Cc3ccccc3)c3ccccc32)c1 (centres undefined)	Kir21 inh -9.97
CC(C)CCOC(=O)C1C(c2ccccc2)C(C(=O)O)C1c1ccccc1 (centres undefined)	none
COC(=O)c1cc(C)sc1NC(=O)CN1CCN(C(=O)c2ccco2)CC1	none
O=c1cc(O)sc2ccccc12	none
Cc1cccc(/C(N)=N/OC(=O)Cc2ccccc2)c1	none
O=C(COC(=O)C1(c2ccccc2F)CCCC1)NCc1cccs1	Kir21 inh -6.8
COCCn1c(-c2ccc(OC)cc2)cnc1N	none
COC(=O)Cn1c2c(c3cc(C)ccc31)CCCC2NC(C)c1ccccc1 (centres undefined)	hERG protect 4.9
CC1(C)SC(=S)N(/N=C/c2cccnc2)C1N(O)C(=O)Nc1ccccc1 (centres undefined)	none
